Sampled rows, rich in hits. Any-hit rate of the full collection: about 2.6%.
MEKK2 mut-MEK5: signal of MEK5 binding to mutant human MEKK2 PB1 domain; bead flow cytometry, Alexa488-MEK5 binding to MEKK2 mutant; percent response, % at 10 µM; 290,000 compounds, 0.35% hits; AID 1530; in the data active = percent response above about 24%, passing the limit was not always enough
MEKK3 PB1 HTS: MEKK3-MEK5 PB1 interaction, increase or decrease | Q99759 | bead-based flow cytometry, Alexa488-MEK5 binding to MEKK3; actives lie on both sides; 0 = blocked by unlabeled MEK5, 100 = vehicle | binding response (% of control), % at 10 µM | 290,000 compounds, 1.4% hits;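 active = binding response more than 3 SD above or below the average of its plate-row segment, actives on both sides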;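 note: Alexa488 bead fluorescence after subtracting the streptavidin-only scavenger bead signal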
Target sequence (Q99759 whole entry, looked up): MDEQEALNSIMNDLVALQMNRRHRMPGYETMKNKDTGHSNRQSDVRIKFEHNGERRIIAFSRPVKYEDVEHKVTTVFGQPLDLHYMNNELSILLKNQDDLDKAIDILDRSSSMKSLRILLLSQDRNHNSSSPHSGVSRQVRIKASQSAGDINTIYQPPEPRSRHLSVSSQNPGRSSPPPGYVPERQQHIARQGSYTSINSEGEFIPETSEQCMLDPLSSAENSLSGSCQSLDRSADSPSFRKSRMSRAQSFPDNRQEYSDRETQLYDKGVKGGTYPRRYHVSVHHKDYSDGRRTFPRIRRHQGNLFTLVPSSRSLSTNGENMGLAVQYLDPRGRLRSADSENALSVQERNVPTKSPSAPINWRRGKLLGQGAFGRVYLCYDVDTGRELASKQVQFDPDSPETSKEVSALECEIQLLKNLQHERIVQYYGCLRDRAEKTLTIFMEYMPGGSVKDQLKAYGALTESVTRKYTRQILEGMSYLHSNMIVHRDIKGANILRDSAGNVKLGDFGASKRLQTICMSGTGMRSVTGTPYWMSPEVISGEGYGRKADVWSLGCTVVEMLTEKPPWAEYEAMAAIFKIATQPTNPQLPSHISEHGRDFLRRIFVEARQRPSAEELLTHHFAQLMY
MEKK2 WT-MEK5: raises or lowers MEK5 binding to wildtype human MEKK2 PB1 domain; 290,000 compounds, 1.1% hits; bead flow cytometry, Alexa488-MEK5 binding to MEKK2 WT; actives lie on both sides; binding response (% of control), % at 10 µM; AID 1531; in the data active = binding response below about 67% or above about 130%
Lipid droplet: hepatic lipid droplet formation modulation; AML12 mouse hepatocytes, oleate lipid droplets, BODIPY imaging; inhibition, % at 6.5 µM; 240,000 compounds, 0.4% hits; AID 1656;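 active = lipid droplet intensity inhibited by at least 50%, with more than 500 cells counted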
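Assay system: AML12 hepatocytes (mouse) / Also added: 100 µM oleic acid challenge / Times: overnight treatment with compound plus oleate / Detection: high-content imaging of BODIPY-stained droplets and DAPI nuclei / Evaluation: % inhibition of lipid droplet signal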
MEKK2wt confirm: raises or lowers MEK5 binding to wildtype human MEKK2, retest; binding response (% of control), % at 10 µM; 5,900 compounds, 2.4% hits; shares compounds with MEKK3 PB1 HTS; bead flow cytometry, Alexa488-MEK5 binding to MEKK2 WT; actives lie on both sides; in the data active = binding response below about 16% or above about 210%; inactive = in between
MEKK2mut-MEK5: signal of MEK5 binding to mutant human MEKK2, retest | shares compounds with MEKK3 PB1 HTS | percent response, % at 10 µM | bead flow cytometry, Alexa488-MEK5 binding to MEKK2 mutant | 5,900 compounds, 2% hits; in the data active = percent response mostly above about 71%, no sharp cut-off; inactive = mostly below about 38%;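 note: higher means compound restores mutant binding toward wildtype level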
MEKK3 confirm: confirmation of inhibitors of MEK5 binding to human MEKK3 | bead flow cytometry, Alexa488-MEK5 binding to MEKK3; hits give low values | shares compounds with MEKK3 PB1 HTS | AID 1894 | binding response (% of control), % at 10 µM | 5,900 compounds, 1.8% hits;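 active = binding response below 72% of control, or above a set upper limit, though filed actives all read lower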;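 note: lower values mean stronger disruption of MEK5 binding to MEKK3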
Hits are given with their value; - = inactive; . = no result given; [ ] = dose if it differs, or a comment.

SMILES	MEKK2 mut-MEK5	MEKK3 PB1 HTS	MEKK2 WT-MEK5	Lipid droplet	MEKK2wt confirm	MEKK2mut-MEK5	MEKK3 confirm
CCC(=O)c1ccc(-c2ccccc2)cc1	-	-	-	-	.	.	.
CC(C)n1cc(CN2CCC(C(=O)Nc3cccc(-c4cccc(Cl)c4)c3)CC2)cn1	34.0	-	183.0	-	-	73.0	-
CCCCNC(=S)N(CCN(CC)CC)Cc1cc2cc3c(cc2[nH]c1=O)OCO3	24	-	-	-	-	-	-
Cc1nnc(N)s1	-	73[inhibitor]	-	-	-	-	-
c1ccc(-c2nnc(CN3CCCc4ccccc43)o2)cc1	26.0	-	9.0	-	-	-	-
O=C(NCc1cccnc1)c1c(O)c2cccc3c2n(c1=O)CCC3	-	-	-	-	.	.	.
Cc1cc(Cl)ccc1OCC(=O)NCC(=O)N/N=C/c1ccco1	-	-	-	-	.	.	.
CC(C)c1ccccc1NC(=O)COc1ccc2c(=O)c(Oc3ccc4ccccc4c3)coc2c1	-	184	-	-	-	-	-
COc1cc(NC(=O)COC(=O)c2ccc(C)c(S(=O)(=O)N3CCCCC3)c2)c(C)cc1[N+](=O)[O-]	-	146	-	-	-	-	-
CCOc1ccc(CCNC(=O)COC(=O)Cn2cnc3ccccc3c2=O)cc1OCC	-	-	-	-	.	.	.
CCn1c(SCC(=O)N2CCC(C)CC2)nc2c(c1=O)SC(C)C2 (configuration not stated)	-	-	-	-	.	.	.
CCOC(=O)Cc1csc(NC(=O)CCC(=O)O)n1	-	-	-	-	.	.	.
O=[N+]([O-])c1ccc(/C=C/C2=NN(c3ccccc3)C(c3ccco3)C2)o1 (configuration not stated)	-	15.0[inhibitor]	.	53.6	-	-	20.0
CC1(C)CC(O)(CNCc2ccc3c(c2)OCO3)CCO1 (configuration not stated)	-	2.0[inhibitor]	3.0[inhibitor]	.	-	-	-
O=C(Nc1ccc(N2CCCC2)cc1)c1ccc(Br)cc1	-	-	151.0	-	-	-	-
COc1cccc(NC(C)C(=O)Nc2cc([N+](=O)[O-])ccc2Cl)c1 (configuration not stated)	-	-	-	-	.	.	.
O=C(Cn1cc(/C=N/NC(=O)c2cccc3ccccc23)c2ccccc21)Nc1ccc(F)cc1	-	38.0[inhibitor]	38.0[inhibitor]	-	-	-	-
O=C(NCCCN1CCCC1)c1ccc2c(c1)N(Cc1cccc(Cl)c1)C(=O)c1ccccc1S2=O (configuration not stated)	-	-	-	-	.	.	.
Nc1ccccc1C(=O)N1CCCC1	-	-	-	-	.	.	.
COc1cccc(NC(=O)Nc2cc(C(=O)O)ccc2N2CC3CC(C2)c2cccc(=O)n2C3)c1 (configuration not stated)	-	-	-	-	.	.	.
O=C(O)CCC(=O)c1ccc(-c2ccccc2)cc1	-	67.0[inhibitor]	32.0[inhibitor]	-	-	-	-
C/C(=N\OCC(=O)N/N=C/c1ccc(C)cc1O)c1cccs1	-	124	-	.	-	-	-
Cc1ccc(C(C(=O)NC2CCCCC2)N2CCC3(CC2)OCCO3)cc1 (configuration not stated)	-	-	-	.	.	.	.
Cc1ccc(CNC(=O)c2cc(C)nn2-c2ccccc2)cc1	-	-	-	-	.	.	.
CN1CCN(c2ccccc2NC(=O)c2ccc(-c3ccc(Cl)c(Cl)c3)o2)CC1	-	-	139.0	-	-	-	-
SMILES	MEKK2 mut-MEK5	MEKK3 PB1 HTS	MEKK2 WT-MEK5	Lipid droplet	MEKK2wt confirm	MEKK2mut-MEK5	MEKK3 confirm
CN(C)S(=O)(=O)N1CCc2ccccc21	-	-	-	-	.	.	.
CCOc1ccc(/C=C/C(=O)NCCc2ccc(OC)c(OC)c2)cc1	-	147.0	-	-	-	-	-
COc1cc(/C=N/NC(=O)/C(=C\c2ccc3c(c2)OCO3)NC(=O)c2ccccc2)ccc1O	-	142	-	-	-	-	-
O=C(CCCNS(=O)(=O)c1cccs1)N1CCN(c2ccc(F)cc2)CC1	-	-	-	-	.	.	.
O=C(Nc1nccs1)c1ccc(-c2ccc(F)cc2)o1	-	-	-	-	.	.	.
COc1ccc(CCNc2cc(C)nc3c(-c4ccccc4)cnn23)cc1OC	-	-	-	-	.	.	.
COc1ccc(NC(=O)CSCC(=O)NC2(C)CCS(=O)(=O)C2)cc1 (configuration not stated)	-	-	-	-	.	.	.
COc1ccc(/C=C/C(=O)NCC(=O)N/N=C/c2cc(Br)ccc2OC)cc1	91.0	-	-	.	-	-	-
Cc1nc(CN2CCOCC2)cc(=O)[nH]1	-	2.0[inhibitor]	2.0[inhibitor]	-	-	-	-
Cc1cccc(CC(=O)N2CCC(n3nccc3NC(=O)C3CC3)CC2)c1	-	-	-	-	.	.	.
CCOC(=O)CN(C)Cc1cn(C)nc1-c1ccc(Oc2ccccc2)cc1	-	-	-	-	.	.	.
Cc1cc(N2CCC(N(C)C3CCCC3)CC2)nc2cc(O)ccc12	24	-	142	-	-	-	-
S=C(NCCN1CCOCC1)Nc1ccc(Br)cc1	-	145	-	-	-	-	-
Cc1nc2ccc(NC(=O)c3cccnc3)cc2s1	-	50.0[inhibitor]	-	-	-	-	-
COc1ccccc1NC(=O)NCCCl	-	5.0[inhibitor]	1.0[inhibitor]	-	-	-	-
COc1cc(CNCCCN2CCOCC2)cc(Br)c1OCc1ccc(Cl)cc1	-	-	158.0	-	-	-	-
COc1ccc(C2CC(c3cccs3)=NN2c2ccc(C=O)cc2)cc1 (configuration not stated)	-	-	63.0[inhibitor]	-	-	-	-
O=S(=O)(c1ccc(F)c(F)c1F)N1CCN(C(=S)NC2CC3CCC2C3)CC1 (configuration not stated)	-	64.0[inhibitor]	-	-	-	-	-
COc1ccc(N=C2C(=Nc3ccc(OC)cc3)N(c3ccc(OC)cc3)C(=S)N2c2ccccc2)cc1	-	-	-	-	.	.	.
COC(=O)CCC(=O)N1CCCC(N2CCN(c3cccc(C(F)(F)F)c3)CC2)C1 (configuration not stated)	-	37[inhibitor]	19[inhibitor]	-	-	-	-
O=C(NC1CC2CCCC(C1)N2Cc1ccco1)NC12CC3CC(CC(C3)C1)C2 (configuration not stated)	-	132	-	.	-	-	-
CC(NC(=O)C(=O)NN=C1CCCC1)c1ccccc1 (configuration not stated)	-	-	-	-	.	.	.
O=C(COC(=O)C1CCC(N2C(=O)C3C4CCC(C4)C3C2=O)CC1)c1ccc(F)cc1 (configuration not stated)	-	-	-	-	.	.	.
COc1cc(Cn2c(=O)c3c(OC)c(C)cnc3n(C)c2=O)cc(OC)c1	-	-	-	-	.	.	.
O=C(CSc1nc2ccccc2[nH]1)Nc1nc(-c2ccc(Br)cc2)cs1	-	173.0	-	-	-	-	-
N#C/C(=C(/O)COC(=O)c1ccc(C#N)cc1)c1nc2ccccc2s1	-	-	-1.0[inhibitor]	-	-	-	-
CCc1ccc(/C=N\n2cnnc2)cc1	-	-	-	-	.	.	.
COc1ccc(CCN2CC(C(=O)NCc3ccc(F)cc3)CC2=O)cc1OC (configuration not stated)	-	-	-	-	.	.	.
Cc1ccc2cc(CN(Cc3ccco3)C(=O)NC3CCCCC3)c(=O)[nH]c2c1C	-	64.0[inhibitor]	-	-	-	-	-
